High-throughput results: PubChem BioAssay, several laboratories
The list is not random: actives were taken first. Their share in the collection is about 2.8%.
Measles CPE = compounds protecting cells from measles virus cytopathic effect, primary screen, measles RdRp inhibitor project, single point, MLSMR library, absorbance | AID 841, 2007 | Measles virus-infected cells, CPE protection | 1.5% of 140,000 active | protection (pct of control), % at 4 µM; in the data active means protection mostly above about 24%, no sharp cut-off; inactive means mostly below about 26%
NPY-Y1 PAM-ag = NPY-Y1 receptor potentiators or agonists, primary screen, cell-based | Neuropeptide Y receptor type 1 (Homo sapiens), P25929 | NPY-Y1 expressing cells, potentiator/agonist activation | activation, % at 3.6 µM | 0.37% of 220,000 active; in the data active means activation above about 33%, passing the limit was not always enough;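 further: cells stimulated with NPY at EC10 then isoproterenol at EC100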
NPY-Y2 antag = NPY-Y2 receptor antagonists, primary screen, cell-based | Neuropeptide Y receptor type 2 (Homo sapiens), P49146 | NPY-Y2 expressing cells, antagonist mode | inhibition, % at 2.7 µM | 0.99% of 140,000 active | AID 793, 2007
Target sequence (P49146 whole entry, looked up): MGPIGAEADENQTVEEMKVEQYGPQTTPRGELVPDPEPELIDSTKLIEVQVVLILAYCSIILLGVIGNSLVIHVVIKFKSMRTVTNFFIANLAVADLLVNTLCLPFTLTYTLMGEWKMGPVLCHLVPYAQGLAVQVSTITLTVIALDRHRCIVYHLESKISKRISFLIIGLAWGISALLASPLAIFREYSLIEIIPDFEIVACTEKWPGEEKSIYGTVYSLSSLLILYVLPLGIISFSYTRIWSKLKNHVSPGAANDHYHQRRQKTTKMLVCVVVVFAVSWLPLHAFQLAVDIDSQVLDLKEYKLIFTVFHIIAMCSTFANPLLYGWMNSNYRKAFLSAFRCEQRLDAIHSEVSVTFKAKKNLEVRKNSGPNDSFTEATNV
NPY2 pot ag = NPY-Y2 potentiators or agonists, primary screen, cell-based; Neuropeptide Y receptor type 2 (Homo sapiens), P49146; cells expressing NPY-Y2, potentiator/agonist read-out; activation, % at 3.6 µM; 0.45% of 220,000 active; in the data active means activation above about 27%;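 further: cells stimulated with NPY near EC25 plus isoproterenol at EC100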
Mdm2 ligase inh = MDM2-luciferase reporter signal enhancers, primary screen, MDM2 E3 ligase inhibitor project, cell-based, luminescence, 1536-well. 0.11% of 210,000 active. signal enhancement, % at 5 µM. cell-based MDM2 ubiquitination luciferase reporter, 2 h; 0 = plate control, 100 = twice control, blank-subtracted. E3 ubiquitin-protein ligase Mdm2 (Homo sapiens), Q00987;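 active means signal enhancement of 30% or more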;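 further: luminescence tracks abundance of the self-degrading MDM2-luciferase fusion protein; higher signal means inhibition of MDM2 E3 ligase activity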
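Material: stable MDM2–luciferase fusion reporter cells / Quantity: 2000 cells/well / Dosing: single 5 µM compound dose, 0.2% final DMSO / Buffer or medium: DMEM / Schedule: 4 h cell settling then 2 h compound exposure, 37 °C / Detection: luminescence with SteadyLite reagent, 15 min at room temperature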
NPY-Y1 antag = NPY-Y1 receptor antagonists, primary screen, cell-based; Neuropeptide Y receptor type 1 (Homo sapiens), P25929; HEK293-CNG Y1 cells, membrane potential fluorescence; NPY at EC95, then isoproterenol; inhibition, % at 3.6 µM; 1% of 200,000 active; AID 1040, 2008;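 active means inhibition above the campaign mean inhibition of all tested compounds plus 3 SD, cut at about 20% in these data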
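Material: HEK293 cells with Y1 receptor plus CNG channel; times: compound incubation 1 h at room temperature, readout 45 min post-stimulation; signal: fluorescence, membrane potential probe; read-out basis: fluorescence ratio normalized to % inhibition between controls; benchmarks: full-block control isoproterenol-only wells, zero-block control NPY plus isoproterenol wells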
NPY-Y1 ant conf = NPY-Y1 receptor antagonists, retest of hits, confirmation, HEK293-CNG cells, membrane potential fluorescence, triplicate; shares compounds with NPY-Y1 antag; cAMP; NPY challenge against isoproterenol-raised cAMP; inhibition, % at 3.6 µM; 21% of 1,200 active; in the data active means inhibition above about 20%
NPY2 antag ctr = NPY-Y2 receptor antagonists, selectivity check, confirmation, counter-screen for NPY-Y1 antagonist project, HEK293-CNG cells, membrane potential fluorescence, triplicate. shares compounds with NPY-Y1 antag. antagonism; cells given NPY, then isoproterenol. inhibition, % at 3.6 µM. 28% of 1,200 active. AID 1255, 2008
Of the large screens only hits and unclear results are named; the others gave an inactive call (follow-up assays come after a bar, where shown). Unless noted, no stated cut-off is given here; in the data, active means inhibition above about 17%; inactive means the rest.

CC(C(=O)NCc1ccco1)n1cc([N+](=O)[O-])cn1 (stereo unspecified)	none (no result: Measles CPE, NPY-Y2 antag)
COc1ccc(N(C)S(=O)(=O)c2cccc(C(=O)NC3CCCCC3C)c2)cc1 (stereo unspecified)	NPY-Y1 antag 24 (no result: Measles CPE, NPY-Y2 antag) | NPY-Y1 ant conf inactive | NPY2 antag ctr inactive
CCOC(=O)CON1C(=O)C(=O)N(OCC(=O)OCC)C2CCCCC21 (stereo unspecified)	none (no result: Measles CPE, NPY-Y2 antag)
CCCCc1ccc(-n2c(Cc3cccs3)n[nH]c2=S)cc1	none (no result: Measles CPE, NPY-Y2 antag)
CN1[C@@H]2CC[C@H]1CC(OC(=O)C(CO)c1ccccc1)C2 (stereo partly specified)	none (no result: Mdm2 ligase inh)
O=C(CN1CCN(C2CCCCC2)CC1)Nc1ccccc1-c1ccccc1	NPY-Y1 antag 21.5 | NPY-Y1 ant conf inactive | NPY2 antag ctr inactive
O=C(OCC1CC(c2ccccc2Cl)=NO1)c1ccc(Br)cc1 (stereo unspecified)	none
N/C(=N\OC(=O)Cc1cccs1)c1ccc([N+](=O)[O-])cc1	NPY-Y1 antag 24 | NPY-Y1 ant conf inactive | NPY2 antag ctr inactive
Cc1ccc(-c2noc(COc3ccccc3C)n2)cc1	NPY-Y1 antag 22 | NPY-Y1 ant conf inactive | NPY2 antag ctr inactive
Cc1ccc(S(=O)(=O)N(C)CC(=O)N2CCOCC2)cc1	none
CCCCCCN(C(=O)CCl)c1ccccc1	none (no result: Measles CPE, NPY-Y2 antag, NPY-Y1 antag)
O=c1[nH]nc(CNc2ccc(Cl)cc2Cl)c2ccccc12	NPY-Y1 antag 24 (no result: Measles CPE, NPY-Y2 antag) | NPY-Y1 ant conf inactive | NPY2 antag ctr 25
COc1ccccc1OC(=O)c1cc(Cl)nc2ccccc12	NPY-Y1 antag 21 | NPY-Y1 ant conf inactive | NPY2 antag ctr 17
COc1ccc(C2CC(=O)C=C(NNS(=O)(=O)c3ccc(C)cc3)C2)cc1 (stereo unspecified)	none
OCCNCc1cc(Br)ccc1OCc1ccc(Cl)cc1	NPY-Y1 antag 24 | NPY-Y1 ant conf inactive | NPY2 antag ctr inactive
C#Cc1ccc([C@@H]2C=C(C(=O)N3CCOCC3)O[C@H](OCC)[C@H]2CCCO)cc1	none (no result: Measles CPE, NPY-Y2 antag, Mdm2 ligase inh)
Cc1cc(-c2ccccc2)nc(Oc2ccc(C(C)(C)C)cc2)c1S(C)(=O)=O	NPY-Y1 antag 23.4 | NPY-Y1 ant conf inactive | NPY2 antag ctr inactive
COc1ccc(OC)c(S(=O)(=O)N2CCC(C(=O)Nc3ccccc3)CC2)c1	none (no result: Measles CPE, NPY-Y2 antag)
CC(NC(=O)CCc1nnc(CCCc2ccccc2)o1)c1ccccc1 (stereo unspecified)	none (no result: Measles CPE, NPY-Y2 antag)
S=c1nc[nH]c2c1ncn2C1CCCC1	none (no result: Measles CPE, NPY-Y2 antag, NPY-Y1 antag)
S=c1nc[nH]c2c1[nH]c1ccccc12	NPY-Y1 antag 39 | NPY-Y1 ant conf inactive | NPY2 antag ctr inactive
c1ccc(Nc2ncnc3[nH]ncc23)cc1	none (no result: Measles CPE, NPY-Y2 antag, NPY-Y1 antag)
CCOC(=O)C(CO)(NC(C)=O)C(=O)OCC	NPY-Y1 antag 25 | NPY-Y1 ant conf inactive | NPY2 antag ctr inactive
CCCOc1ccc(C(C)=O)cc1CSc1nc(O)cc(=O)[nH]1	none
CC(=O)c1c(C)[nH]c(C(=O)NCc2ccccc2Cl)c1C	none
CCOc1ccc(C2CC(=O)N(Nc3ccc([N+](=O)[O-])cc3[N+](=O)[O-])C2=O)cc1 (stereo unspecified)	none (no result: Measles CPE, NPY-Y2 antag, NPY-Y1 antag)
CCN(C(=O)COC(=O)c1cc(-c2cccc3ccccc23)nc2ccccc12)C1CCS(=O)(=O)C1 (stereo unspecified)	none
